# An excerpt weighted towards active compounds, which were near 5.3% of everything screened.
# Mdm2 MdmX PPI – human Mdm2/MdmX binding inhibition | actives 3% (n = 330,000) | inhibition, % at 8 µM | SaOS-2 split-luciferase Mdm2/MdmX complementation, luminescence;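 active means inhibition of at least 50% at 8 µM in the primary screen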
# Calb FLC – C. albicans growth modulation with fluconazole; C. albicans CaCi-2 (fluconazole-resistant clinical isolate) + fluconazole, Alamar Blue growth, 48 h; growth inhibition, % (test concentration not listed); AID 1979; actives 0.57% (n = 300,000);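 active means growth inhibition above about 58% in most replicates, limit read from the data, passing the limit was not always enough; inconclusive means exactly half the replicates above a set limit; inactive means most replicates below a set limit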;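 further: all wells also contain fluconazole at 8 µg/ml as a sub-toxic cotreatment; 0% = median of DMSO wells and 100% = median of geldanamycin control wells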
# CSC inhib – blocks cancer stem cells. cancer stem cell-like cells viability, luminescence. inhibition, % at 7.5 µM. actives 1.1% (n = 300,000). AID 2717; in the data active means inhibition above about 75%; inconclusive means no clear call, values can overlap the other calls; tested in HMLE shEcad cells
# Beta cell apopt – beta cell apoptosis inhibition. actives 0.8% (n = 300,000). AID 435005. protection from apoptosis, % (no concentration beside the values). INS-1E cytokine-induced death, ATP luminescence, 48 h; percent of positive-control rescue, neutral wells zero;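 active means Every replicate reaches about 75%, or at least half do and their mean reaches it too, limit read from the data; inconclusive means At least half of replicates reach the limit but their mean does not; inactive means Under half of replicates reach the limit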;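 further: 0% = cytokine-treated negative control wells and 100% = positive control rescue; higher means more ATP so stronger rescue from cytokine killing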
# T cruzi inh – T. cruzi replication inhibition; AID 1885; actives 1.4% (n = 300,000); inhibition, % (no concentration beside the values); T. cruzi beta-gal in NIH3T3, luminescence, 90 h;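 active means mean inhibition across valid replicates above about 55%, limit read from the data; inconclusive means mean below that limit but half or more replicates reach it; inactive means mean below it, under half of replicates reach it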;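 further: signal also drops with host cell toxicity which is not excluded here; 0% = plate median of DMSO wells and 100% = zero luminescence signal; higher percent means less beta-gal luminescence so fewer parasites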
#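 Test system: β-gal T. cruzi (Tulahuen C4) inside NIH/3T3 cells / Quantity: 5,000 cells/well / Measured by: luminescence from GalScreen with 0.05% NP40, read after 60 min / Medium: DMEM plus 2% FBS / Measure: parasite load inhibition, % / Reagent: Tulahuen C4 trypomastigotes, 5000/well / Schedule: co-culture of at least 90 h after 3 h attachment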
# NLRP3 yeast inh – NALP3 inhibition in yeast; Yeast reconstituted NLRP3/ASC/caspase-1, beta-gal luminescence, 24 h; actives 0.39% (n = 330,000); inhibition, % at 10 µM;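 active means inhibition of 50% or more; inactive means inhibition below 50%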;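 further: plate controls were induced DMSO wells for no effect and uninduced yeast grown without galactose for full effect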
# Mdm2 MdmX conf – confirmation of human Mdm2/MdmX interaction inhibitors; Mdm2-MdmX binding, luminescent assay; actives 55% (n = 10,000); inhibition, % at 8 µM; shares compounds with Mdm2 MdmX PPI; in the data active means inhibition above about 40%
# FLuc counter – full-length luciferase inhibition in Mdm2/MdmX counter-screen; actives 77% (n = 6,200); inhibition, % at 8 µM; AID 504607; shares compounds with Mdm2 MdmX PPI; SaOS-2 full-length luciferase counterscreen, luminescence;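 active means mean inhibition at 8 µM reaching about 37%, which flags the compound as non-specific, limit read from the data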;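 further: p53-null SaOS-2 cells with luciferase driven by a doxycycline-inducible promoter; compound on cells about two nights before reading with doxycycline added after day one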
# Starred values were filed as active, the others as inactive; ? = inconclusive; · = no result shown.
SMILES,Mdm2 MdmX PPI,Calb FLC,CSC inhib,Beta cell apopt,T cruzi inh,NLRP3 yeast inh,Mdm2 MdmX conf,FLuc counter
CC(C)(C)CNC(=O)[C@]1(C)CCC[C@@]2(C)C3CC[C@@]4(C)C[C@]3(CCC21)CC4=O (some centres undefined),11,·,14,-5,·,37,·,·
CCc1ccc(N/C(N)=N/c2nc(CSc3ccccn3)cc(=O)[nH]2)cc1,6,13,-10,41,-10,11,·,·
O=C1c2ccncc2C(=O)N1CNc1ccc(Cl)cc1,-4,-8,36,-1,-19,6,·,·
COc1ccc(-n2ncc3c(N(C)C4CCCCC4)ncnc32)cc1,88*,4,19,-5,9,10,92*,102*
CC(=O)c1ccc(-c2ccc([C@H]3[C@@H]4C=CCC[C@@]4(C)C(=O)N3Cc3ccccc3)c(F)c2)cc1,54*,-7,121*,22,28,13,16,·
CC1CCCCC12NC(=O)N(CC(=O)Nc1ccc(N3CCOCC3)cc1)C2=O (centres undefined),4,3,-3,8,0,15,·,·
COc1ccc(/C=C2/SC(=S)N(CCCC(=O)Nc3ccc(O)cc3)C2=O)cc1OC,90*,15,22,-18,18,25,48*,30
COCCn1c(SCC(=O)Nc2cccc(F)c2)nc2c(c1=O)SCC2,19,2,1,0,5,2,·,·
CC(C)c1ccc(NC(=O)CN2C(=O)COc3ccc(S(=O)(=O)N4CCOCC4)cc32)cc1,15,1,-15,2,-5,5,·,·
CCn1c2ccccc2c2cc(NS(=O)(=O)c3ccccc3C)ccc21,63*,3,64,-2,10,9,47*,67*
Cc1nn(-c2ccccc2)c(C)c1/C=N/NC(=O)CSc1nc2ccccc2c(=O)n1-c1ccc(Br)cc1,74*,2,27,62,22,2,65*,74*
Cc1ccc(-n2nnnc2-c2nc3ccccc3s2)cc1,6,-5,-11,8,1,17,·,·
Cc1cc2ccccn2c1C(=O)c1cccc([N+](=O)[O-])c1,15,40,22,-5,-12,11,·,·
COc1ccc(/C=C/c2ccccc2)cc1[C@H]1[C@H]2C=CC[C@@H](C)[C@@H]2C(=O)N1Cc1ccccc1,50,-2,16,16,?,20,22,·
C#CCOCCOCCOCCNc1nc(N2CCN(C(=O)CCCCCCCCCCNC(=O)[C@H]([C@@H](C)CC)n3cc(CCCCCN)nn3)CC2)nc(N2CCN(C(=O)CCCCCCCCCCNC(=O)[C@@H]([C@H](C)O)n3cc(C)nn3)CC2)n1,98*,·,109*,81*,·,26,55*,40*
Cc1cc(OCC(=O)NCc2cccnc2)c2c(C)cc(=O)oc2c1,10,0,-14,0,-5,15,·,·
Nc1c(C(=O)Nc2nc3ccccc3s2)sc2nc(-c3cccs3)ccc12,87*,-1,22,-10,52,3,-46,·
COc1ccc(CSCCNC(=S)Nc2ccccc2)cc1Cl,14,-18,15,4,-5,27,·,·
CN(CC(=O)Nc1ccc(Cl)c(C(F)(F)F)c1)C(=O)CCc1nc2ccccc2c(=O)[nH]1,54*,·,-5,-6,·,4,24,·
COc1ccc(C2=NN(C(=O)c3ccccc3)C(c3cccc([N+](=O)[O-])c3)C2)cc1 (centres undefined),20,1,6,1,24,15,·,·
Clc1ccc(N2CCN(/N=C/c3ccncc3)CC2)cc1,-2,-15,25,4,34,21,·,·
Cc1ccc(Cl)cc1N1CCN(C(=O)c2cn(C)c(=O)c3c2c2ccccc2n3C)CC1,69*,-11,88*,·,52,11,63*,42*
Cc1[nH]nc(-c2ccc(O)cc2O)c1Oc1ccccc1,39,37,51,1,-7,-3,·,·
CN1C(=O)C(O)(CC(=O)/C=C\c2ccc3c(c2)OCO3)c2ccccc21 (centres undefined),55*,-22,2,-4,-24,16,-2,·
CCN(CC)CCNc1ncnc2c1sc1nc(N3CCOCC3)c3c(c12)CC(C)(C)SC3,63*,12,?,103*,40,19,40,54*
